18 compounds from ChEMBL document CHEMBL4138070, “Synthesis and biological evaluation of (-)-kunstleramide and its derivatives” (Medchemcomm, 2017) can be followed below.

What all share (type): functional, cell-based
For one assay, the system named is IMR-32. Briefly: Antiproliferative activity in human IMR32 cells assessed as reduction in cell number incubated for 48 hrs by SRB assay. Conditions: IMR-32, 48 h. An outline of the steps: (§1)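 Cell lines from ATCC, kept in DMEM with 10% FBS and 1% penicillin–streptomycin at 37 °C under 5% CO2. Seeded from 5×10^4 cells/ml suspension, grown 24 h, then treated with 1, 10, 50 and 100 μM for 48 h. Fixed with cold 10% TCA 1 h at 4 °C, stained with 0.057% SRB, dye dissolved in 10 mM Tris, read at 510 nm. IC50 is 50% cell-number decrease versus untreated control, from regression.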
For orientation: Sulforhodamine B stains cellular protein and so reports cell mass.

In another assay the test system is HeLa. Nature of the assay: Antiproliferative activity in human HeLa cells assessed as reduction in cell number incubated for 48 hrs by SRB assay. The method, boiled down:
as §1

Another assay relates to MCF7. Nature of the assay: Antiproliferative activity in human MCF7 cells assessed as reduction in cell number incubated for 48 hrs by SRB assay. Conditions: MCF7, 48 h. The method, boiled down:
as §1

In another assay the test system is A549. Nature of the assay: Antiproliferative activity in human A549 cells assessed as reduction in cell number incubated for 48 hrs by SRB assay. To be noted: A549, 48 h. The method, boiled down: as §1

`COc1ccc(C[C@@H](O)/C=C/C=C/C(=O)NCc2ccc(Cl)cc2)cc1OC`: the IC50 in the assay on IMR-32 worked out at 15.7 µM; with HeLa, 13.4 µM; with MCF7, 18.1 µM; with A549, 16.5 µM.
Regarding `COc1ccc(C[C@@H](O)/C=C/C=C/C(=O)N2CCSCC2)cc1OC`, the IC50 with IMR-32 was 16.1 µM; with HeLa, 20.6 µM; with MCF7, 20.2 µM; in the assay on A549 it was 18 µM.
In the case of `COc1ccc(C[C@@H](O)/C=C/C=C/C(=O)NCc2ccccc2)cc1OC`, the IC50 with IMR-32 turned out to be 16.6 µM; with HeLa, 12.9 µM; in the assay with MCF7 it was 33.6 µM; with A549, 17.1 µM.
For `COc1ccc(C[C@@H](O)/C=C/C=C/C(=O)N2CCCC2)cc1OC` the same measures were 12 µM, 14.1 µM, 26.2 µM and 24.4 µM.
Taken in the same sequence, the figures for `COc1ccc(C[C@@H](O)/C=C/C=C/C(=O)N2CCCCC2)cc1OC` were 11 µM, 14.1 µM, 39.5 µM and 16.4 µM.
Taken in the same sequence, the figures for `CCNC(=O)/C=C/C=C/[C@H](O)Cc1ccc(OC)c(OC)c1` were 9.43 µM, 14.6 µM, 12.9 µM and 13.8 µM.
`COc1ccc(C[C@@H](O)/C=C/C=C/C(=O)N2CCOCC2)cc1OC`: the IC50 in the assay on IMR-32 turned out to be 20.4 µM; with HeLa, 16.4 µM; in the assay on MCF7, 16.2 µM; in the assay with A549 it was 17.9 µM.
For `COc1ccc(C[C@@H](O)/C=C/C=C/C(=O)N2CCN(c3ccccn3)CC2)cc1OC` the same measures were 11.1 µM, 23.6 µM, 23.6 µM and 8.13 µM.
Taken in the same sequence, the figures for `O=C(/C=C/C=C/c1ccc2c(c1)OCO2)N1CCCCC1` [PIPERINE] were 10.2 µM, 19.2 µM, 13 µM and 11.9 µM.
For the compound `COc1ccc(C[C@@H](O)/C=C/C=C/C(=O)N2CCN(c3ccccc3)CC2)cc1OC`, the 50% inhibitory concentration (IC50) with IMR-32 came out at 9.43 µM; in the assay with HeLa, 9.75 µM; in the assay on MCF7, 12 µM; with A549, 14.2 µM.
In the case of `COc1ccc(C[C@@H](O)/C=C/C=C/C(=O)N2CCN(C(c3ccccc3)c3ccccc3)CC2)cc1OC`, the IC50 with IMR-32 is 11.9 µM; in the assay on HeLa, 10.5 µM; in the assay on MCF7, 12.5 µM; in the assay with A549 it was 10.6 µM.
`COc1ccc(C[C@@H](O)/C=C/C=C/C(=O)NCc2cc(OC)c(OC)c(OC)c2)cc1OC`: the IC50 in the assay on IMR-32 was found to be 13.4 µM; in the assay with HeLa it was 10.7 µM; in the assay with MCF7 it was 15.3 µM; with A549, 19.2 µM.
Taken in the same sequence, the figures for `COc1ccc(CNC(=O)/C=C/C=C/[C@H](O)Cc2ccc(OC)c(OC)c2)cc1` were 17.4 µM, 9.45 µM, 26.6 µM and 16.8 µM.
For `CCN1CCN(C(=O)/C=C/C=C/[C@H](O)Cc2ccc(OC)c(OC)c2)CC1` the same measures were 10.8 µM, 11.7 µM, 11.5 µM and 15.7 µM.
Turning to `COc1ccc(C[C@@H](O)/C=C/C=C/C(=O)N2CCN(C)CC2)cc1OC`, the IC50 worked out at 18.9 µM in the assay on IMR-32, 16.5 µM with HeLa, 17.1 µM in the assay with MCF7 and 22.2 µM in the assay on A549.
Consider `COc1ccc(C[C@@H](O)/C=C/C=C/C(=O)N2CCN(c3ncccn3)CC2)cc1OC`, for which the IC50 with IMR-32 was found to be 10.8 µM; in the assay with HeLa, 12.6 µM; in the assay on MCF7, 14.7 µM; with A549 it was 9.92 µM.
Taken in the same sequence, the figures for `COc1ccc(C[C@@H](O)/C=C/C=C/C(=O)N2CCN(Cc3ccc4c(c3)OCO4)CC2)cc1OC` were 8.23 µM, 8.25 µM, 12.3 µM and 7.58 µM.
Taken in the same sequence, the figures for `COc1ccc(/C=C\c2cc(OC)c(OC)c(OC)c2)cc1O` [COMBRETASTATIN A4] were 5.72 µM, 5.36 µM, 4.63 µM and 6.45 µM.

What is called IC50 is the concentration that inhibits the measured activity by half.
